# In the library only some 4.3% were active in any assay of this set; here they are far more common.
# GalR3 antag = blocks the human galanin receptor 3. O60755. HEK293 GalR3-CNG cAMP membrane potential fluorescence; galR3 body fused to GalR1 C-terminus. inhibition, % at 3 µM. actives 0.44% (n = 360,000). AID 651719;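 active = inhibition above the screen-wide average plus 3 SD, cut at about 13% in these data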;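 note: forskolin and galanin both at EC90 stimulate the cells; cAMP rise reported by CNG channel membrane potential dye signal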
# CHO parental Ca = counter-screen for OX1R antagonists: effect in parental CHO cells; actives 0.63% (n = 330,000); inhibition, % at 5.6 µM; parental CHO-K1, ATP-induced calcium, Fluo-8 fluorescence;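 active = inhibition above that plate's mean sample inhibition plus 3 SD, cut at about 26% in these data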
#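 Material – parental CHO cells · Reagent – ATP stimulus · Compound – single nominal dose of 5.6 µM per compound · Detection – Fluo-8 fluorescence · Read-out basis – percent inhibition of calcium signal · Controls – ATP-challenged DMSO wells low, unchallenged DMSO wells high · Repeats – no replicates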
# TAAR1 ag = agonists of human TAAR1; AID 624467; CHO RD-HGA16 TAAR1, Fluo-8 calcium fluorescence; vehicle wells 0%, saturating PEA agonist 100%; Q96RJ0; actives 0.99% (n = 360,000); activation, % at 3 µM;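 active = activation above the mean activation of all test compounds in the run plus 3 SD, cut at about 38% in these data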
# Target sequence (Q96RJ0 whole entry, looked up): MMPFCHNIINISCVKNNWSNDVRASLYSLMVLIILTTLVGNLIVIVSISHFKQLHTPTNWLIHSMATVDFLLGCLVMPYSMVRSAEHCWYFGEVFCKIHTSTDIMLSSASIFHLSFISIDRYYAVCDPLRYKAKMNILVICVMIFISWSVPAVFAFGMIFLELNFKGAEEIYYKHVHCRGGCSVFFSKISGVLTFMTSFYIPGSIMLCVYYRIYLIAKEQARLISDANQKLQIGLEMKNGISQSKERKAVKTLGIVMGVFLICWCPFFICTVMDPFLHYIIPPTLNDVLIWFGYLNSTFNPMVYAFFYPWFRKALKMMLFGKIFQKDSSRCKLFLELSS
#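 System: CHO-derived RD-HGA16 cells with stable Gα16 and human TAAR1 / Times: 17-24 h plating, Fluo-8 75 min 37 °C, 30 min RT / Technique: calcium-sensitive Fluo-8 signal, excitation 470-495, emission 515-575 nm / Measure: % activation relative to PEA EC100 response / Benchmarks: DMSO and PEA EC100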
# OX1R antag-1 = antagonists of human orexin 1 receptor (OX1R). O43613. OX1R-expressing cells, FRET antagonist read-out. inhibition, % at 6.6 µM. actives 1.8% (n = 330,000). AID 485270; in the data active = inhibition mostly above about 38%, no sharp cut-off; inactive = mostly below about 40%
# OX1R antag-2 = human HCRTR1 antagonism | AID 434989 | inhibition, % at 5 µM | actives 0.43% (n = 330,000) | O43613 | CHO/OX1R cells, Fluo-8 calcium fluorescence, orexin A;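 active = inhibition above its plate's threshold, mean inhibition of all tested compounds on the plate plus 3 SD, cut at about 37% in these data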
# TAAR1 antagonist = human TAAR1 antagonism | inhibition, % at 3 µM | actives 1.5% (n = 360,000) | Q96RJ0 | AID 624466 | CHO RD-HGA16 TAAR1, Fluo-8 calcium fluorescence, antagonist;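 active = inhibition above a per-plate cutoff, the mean inhibition of test compounds on that plate plus 3 SD, cut at about 49% in these data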
#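 System: RD-HGA16 CHO cells with stable hTAAR1 and Gα16 | Probe or stimulus: EC80 β-phenethylamine stimulus | Dosing: 3 µM, single point | Times: Dye loading 75 min at 37 °C, then 30 min room temperature | Measured by: Fluo-8 calcium-sensitive fluorescence | Read-out basis: % inhibition of agonist calcium response | Replicates: n of 1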
# A number is an active result; i = inactive; nt = not tested or not shown.
SMILES,GalR3 antag,CHO parental Ca,TAAR1 ag,OX1R antag-1,OX1R antag-2,TAAR1 antagonist
COc1ccc(NC(=O)Cc2nnc(SCC(=O)Nc3ccc(F)cc3)n2C)cc1,i,i,i,i,i,i
Cc1c(C(=O)NNC(=O)c2csc(N3CCOCC3)n2)oc2ccc(Br)cc12,i,nt,i,nt,nt,i
CCN(CC)c1ccc(/C=C/c2cc(-c3ccccc3)c3ccccc3n2)cc1,i,38,i,i,i,i
C=CCn1c(=O)/c(=C/c2ccc(O)cc2)s/c1=C(/C#N)c1nnc2n1CCCCC2,i,i,i,i,i,i
Cc1ccc2oc(C(=O)N3CCN(Cc4nccn4C)CC3)c(C)c2c1,i,i,i,i,i,i
CC(=O)N1CCC(C(=O)N2c3ccccc3N=C(c3ccc4c(c3)OCO4)C2C(=O)NCc2ccccc2)CC1 (stereo not drawn),i,nt,i,nt,nt,i
Cc1cc(C(=O)OCC(=O)N2CC(C)OC(C)C2)c(C)n1-c1ccccc1 (stereo not drawn),i,i,i,i,i,i
O=C1CCN(Cc2ccccc2)C=C1c1cccc(O)c1,i,i,i,i,i,i
N=c1c(C(=O)NC2CCCC2)cc2c(=O)n3ccccc3nc2n1CC1CCCO1 (stereo not drawn),i,i,i,50,i,i
O=C(Cc1c[nH]c2ccccc12)N1CCN(S(=O)(=O)c2cccc(Cl)c2Cl)CC1,i,i,i,i,i,i
COc1ccc(CCn2c(=N)c(C(=O)NCC3CCCO3)cc3c(=O)n4ccccc4nc32)cc1OC (stereo not drawn),i,i,i,50,i,i
O=C(Cc1cccc2ccccc12)NNC(=O)c1ccc(Br)o1,i,i,i,51,i,i
COCCCN1C(=O)c2[nH]nc(-c3cc(C)cc(C)c3O)c2C1c1ccc(O)c(OC)c1 (stereo not drawn),i,i,i,i,i,i
COc1ccc(Br)cc1C1CC(=O)N2CN(C)CSC2=C1C#N (stereo not drawn),nt,i,46,i,i,i
CCCN1CCN(c2nc(-c3cccs3)nc3ccccc23)CC1,i,i,i,i,i,i
COc1ccc(CNc2nc(NCc3ccc(OC)c(OC)c3)n(C(=O)c3cccs3)n2)cc1OC,i,i,i,44,i,i
CS(=O)(=O)Nc1cccc(NC(=O)c2cccc3c(-c4cccc(C(N)=O)c4)coc23)c1,i,nt,i,nt,nt,66
O=C(Nc1cccc(C(=O)Nc2cccc(Br)c2)c1)c1ccccc1,i,i,i,i,i,62
COc1ccc(OC)c(NC(=O)C2CC2c2ccccc2)c1 (stereo not drawn),i,i,i,i,i,i
O=C1NC[C@@H](CCCCN2CCN(Cc3ccccc3)C(=O)C2=O)N(Cc2ccccc2)C1=O,i,nt,i,nt,nt,i
C=CCN(CC=C)C(=O)C1c2ccccc2Oc2ccccc21,i,nt,i,nt,nt,i
CCOC(=O)C1=C(C)Nc2ccccc2N=C1N,i,i,i,i,i,i
COC(=O)[C@@H]1[C@@H](C#N)C2(c3ccccc3-c3ccccc32)N(c2ccc(Cl)cc2)N1C#N,i,i,i,i,i,50
Cc1ccc2c(CSc3nnnn3C)cc(=O)oc2c1,i,i,i,62,i,i
CSc1ccc(CCNC(=O)CSc2ccsc2[N+](=O)[O-])cc1,i,i,i,i,i,i
COc1ccc(C2=Nc3ccccc3N(C(=O)c3ccc(C)cc3)C2C(=O)Nc2c(C)cccc2C)cc1 (stereo not drawn),i,nt,i,nt,nt,i
Cc1cc(C)c(OCC(=O)Nc2nc3ccccc3[nH]2)c(C)c1,i,i,42.4,i,i,49.4
COC(=O)CN1C(=O)S/C(=C/c2ccc(N3CCCCC3)o2)C1=O,i,i,100.2,i,i,60.1
CCOC1=C2[C@@H](CN(S(=O)(=O)c3ccc(C)cc3)[C@H]2c2ccccc2Cl)[C@H]2C(=O)N(Cc3ccccc3)C(=O)[C@H]2C1,i,nt,i,nt,nt,i

# Source: PubChem BioAssay (The Scripps Research Institute Molecular Screening Center)
